Assay outcomes deposited in PubChem by several laboratories.
Shown are actives, neighbours in structure and some others; about 4.8% of the full set was active somewhere.
UPR XBP1 act – adaptive UPR (XBP1) activation | AID 463104 | activation, % at 20 µM | actives 0.33% (n = 330,000) | CHO-XBP1 luciferase reporter, IRE1-XBP1 UPR activation, luminescence; percent of tunicamycin response, DMSO as zero;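 active means versus positive control, 20 µM dose yields 30% or more activation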;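 further: 100% = tunicamycin at 10 µg/mL and 0% = DMSO only wells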
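Material: CHO cell line with stable XBP1 luciferase reporter; schedule: 16-18 h cell attachment at 37 °C, then 6 h compound exposure; signal: glow luminescence from Steady-Glo reagent; medium: serum-containing F12 medium, 10% FBS; benchmarks: tunicamycin 10 µg/mL and vehicle-only wells; read-out: percent activation relative to tunicamycin reference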
UPR CHOP act – activators of apoptotic arm of unfolded protein response (CHOP) | AID 449763 | activation, % at 10 µM | actives 0.34% (n = 330,000) | CHO-CHOP luciferase reporter, UPR activation, luminescence; percent of tunicamycin response over DMSO baseline;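 active means at 10 µM dose, activation of 40% or more, normalized to positive control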;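 further: 100% = tunicamycin at 10 µg/mL and 0% = DMSO alone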
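Assay system: CHO cells with stable CHOP pathway luciferase reporter; Buffer or medium: F12 plus 10% serum; Times: 16-18 h cell attachment, then 6 h compound exposure, 37 °C; Signal: luciferase luminescence; Read-out basis: percent activation relative to tunicamycin control; Control set: tunicamycin high control, DMSO low control.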
Mdm2-MdmX inh – disrupts the human Mdm2-MdmX interaction. inhibition, % at 8 µM. actives 3% (n = 330,000). O15151+Q00987. SaOS-2 split-luciferase Mdm2/MdmX complementation, luminescence;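 active means inhibition of at least 50% at 8 µM in the primary screen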
Target sequence (O15151 whole entry, looked up): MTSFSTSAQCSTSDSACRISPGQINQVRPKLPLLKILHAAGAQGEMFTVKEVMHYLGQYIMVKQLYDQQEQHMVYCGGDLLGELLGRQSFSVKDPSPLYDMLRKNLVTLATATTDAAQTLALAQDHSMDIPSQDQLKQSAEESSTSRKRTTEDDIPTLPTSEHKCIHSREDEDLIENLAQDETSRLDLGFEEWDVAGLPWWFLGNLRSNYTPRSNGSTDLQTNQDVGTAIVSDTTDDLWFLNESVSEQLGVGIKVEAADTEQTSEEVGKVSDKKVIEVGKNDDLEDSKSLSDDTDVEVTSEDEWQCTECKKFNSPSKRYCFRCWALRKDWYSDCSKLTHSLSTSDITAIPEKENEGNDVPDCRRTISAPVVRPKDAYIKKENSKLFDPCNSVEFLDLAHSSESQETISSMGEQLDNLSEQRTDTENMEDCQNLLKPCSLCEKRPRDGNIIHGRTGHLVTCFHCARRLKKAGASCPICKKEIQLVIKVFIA
Target sequence (Q00987 whole entry, looked up): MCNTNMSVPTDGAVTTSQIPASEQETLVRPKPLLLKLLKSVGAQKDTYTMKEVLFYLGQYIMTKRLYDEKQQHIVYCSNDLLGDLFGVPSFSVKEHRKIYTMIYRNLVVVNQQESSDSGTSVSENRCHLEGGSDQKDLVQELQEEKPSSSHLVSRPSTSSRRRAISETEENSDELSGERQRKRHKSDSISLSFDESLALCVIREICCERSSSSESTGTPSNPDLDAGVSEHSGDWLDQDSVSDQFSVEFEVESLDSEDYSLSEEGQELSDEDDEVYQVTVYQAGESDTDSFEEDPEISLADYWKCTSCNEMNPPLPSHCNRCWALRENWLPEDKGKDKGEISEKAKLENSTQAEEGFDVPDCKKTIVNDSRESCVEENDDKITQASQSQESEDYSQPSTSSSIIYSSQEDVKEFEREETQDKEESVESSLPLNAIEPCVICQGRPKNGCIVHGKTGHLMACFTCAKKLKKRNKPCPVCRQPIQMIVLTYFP
CSC inhib – blocks cancer stem cells. cancer stem cell-like cells viability, luminescence. inhibition, % at 7.5 µM. actives 1.1% (n = 300,000). AID 2717; in the data active means inhibition above about 75%; inconclusive means no clear call, values can overlap the other calls; tested in HMLE shEcad cells
SKKanGAS inh – inhibitors of SKKanGAS S. pyogenes growth in kanamycin (SK-promoter or general growth effect); BacTiter-Glo, 6 h; actives 1.3% (n = 300,000); AID 1662; inhibition, % at 7.5 µM;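 active means mean replicate score, as percent of positive control median, at least 50; inconclusive means mean below 50 but one replicate at or above 50; inactive means mean and every replicate below 50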;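 further: strain carries kanamycin resistance gene driven by streptokinase promoter and grows in 40 µg/ml kanamycin; loss of luminescence reflects streptokinase promoter inhibition or plain growth inhibition; 0% = median of DMSO wells and 100% = positive control at its reference dose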
Beta cell apopt – beta cell apoptosis inhibition; INS-1E cytokine-induced death, ATP luminescence, 48 h; percent of positive-control rescue, neutral wells zero; protection from apoptosis, % (no concentration beside the values); actives 0.8% (n = 300,000);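 active means Every replicate reaches about 75%, or at least half do and their mean reaches it too, limit read from the data; inconclusive means At least half of replicates reach the limit but their mean does not; inactive means Under half of replicates reach the limit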;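 further: 0% = cytokine-treated negative control wells and 100% = positive control rescue; higher means more ATP so stronger rescue from cytokine killing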
Mdm2 MdmX conf – confirmation of human Mdm2/MdmX interaction inhibitors | actives 55% (n = 10,000) | Mdm2-MdmX binding, luminescent assay | inhibition, % at 8 µM | shares compounds with Mdm2-MdmX inh; in the data active means inhibition above about 40%
Full FLuc ctr – full-length luciferase inhibition in Mdm2/MdmX counter-screen; shares compounds with Mdm2-MdmX inh; SaOS-2 full-length luciferase counterscreen, luminescence; inhibition, % at 8 µM; actives 77% (n = 6,200);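 active means mean inhibition at 8 µM reaching about 37%, which flags the compound as non-specific, limit read from the data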;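 further: p53-null SaOS-2 cells with luciferase driven by a doxycycline-inducible promoter; compound on cells about two nights before reading with doxycycline added after day one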
Numbers without * were called inactive; ? = inconclusive; . = not tested or not shown.

SMILES	UPR XBP1 act	UPR CHOP act	Mdm2-MdmX inh	CSC inhib	SKKanGAS inh	Beta cell apopt	Mdm2 MdmX conf	Full FLuc ctr
Cc1cccc(Oc2sc(C(=O)c3ccccc3)c(N)c2C#N)c1	0	4	58*	20	36	-6	33	42*
CCn1cc(CN2CCC(C(=O)Nc3cccc(-c4cccc(F)c4)c3)CC2)cn1	1	0	7	0	-1	-4	.	.
Cc1ccc(/C=C2\SC(=S)N(CCCC(=O)Nc3cc(C)on3)C2=O)cc1	-9	-1	7	-4	1	-7	.	.
C/C(=N\NC(=O)c1cc2ccccc2cc1O)c1cc2ccccc2o1	3	1	54*	93*	78*	16	40	58*
COc1c(OC)c(O)c2c(=O)c(O)c(-c3ccccc3)oc2c1OC	5	4	81*	5	1	-2	35	.
O=S(=O)(NCC(c1ccc2c(c1)OCO2)N1CCN(c2ccccc2)CC1)c1ccccc1 (stereo unspecified)	0	0	-7	4	-1	.	.	.
CN(C)Cc1ccc(-c2nc3cccc4c3n2CCNC4=O)cc1	-1	-3	58*	0	2	1	34	71*
COCc1cccc(C(=O)NC(c2ccccc2)c2ccccc2)c1	-5	2	9	-27	-3	-1	.	.
CCOc1ccc(S(=O)(=O)NCc2ccccn2)cc1NC(=O)c1ccccc1	3	0	58*	51	-11	.	75*	57*
COc1ccc(-n2nc(C(=O)NCC(=O)Nc3cc(OC)c(OC)c(OC)c3)c3ccccc3c2=O)cc1Cl	-2	7	70*	38	20	15	73*	81*
Cc1onc(-c2ccccc2)c1C(=O)Nc1sc2c(c1C#N)CCC2	1	0	55*	.	7	.	60*	49*
CN(C)c1cc[n+](CC(=O)c2ccc(-c3ccccc3)cc2)cc1	0	2	60*	13	-9	106*	44*	48*
CCc1ccc(NC(=O)COC(=O)c2nc3nc(C)cc(C)n3n2)cc1	1	2	-29	-22	.	-5	.	.
CCSc1ccc2c(c1)N(CCCN1CCN(C)CC1)c1ccccc1S2	-3	0	60*	78*	.	8	21	.
O=[N+]([O-])c1ccc(Sc2nc3ccccc3o2)c([N+](=O)[O-])c1	-5	-2	99*	106*	9	48	76*	3
CCC1CCCCN1CCCNC(=O)C1CCN(Cc2nc(-c3ccc(Cl)cc3)oc2C)CC1 (stereo unspecified)	-4	1	98*	9	4	16	96*	60*
CCN(CC(=O)Nc1ccc(OC)cc1)C(=O)Cc1coc2cc(C)c(C)cc12	1	0	24	.	.	-6	.	.
CC1CN(S(=O)(=O)c2ccc(C(=O)N(CCCN(C)C)c3nc4c(Cl)cccc4s3)cc2)CC(C)O1 (stereo unspecified)	-2	0	-4	-11	1	0	.	.
CCOc1ccc(N(CC(=O)Nc2ccccc2OC)S(=O)(=O)c2ccccc2)cc1	27	3	58*	70	1	16	63*	79*
O=C(/C=C/c1ccccc1)c1ccc(NC2=NCCCS2)cc1	.	.	.	66	.	1	.	.
c1ccc(C(c2ccccc2)N2CCN(c3nc4ccccc4n4cnnc34)CC2)cc1	5	12	68*	32	10	108*	18	.
CCOC(=O)[C@H]1[C@H]2COc3ccc(Cl)cc3[C@@H]2N2C(=O)CN(Cc3ccc(Cl)cc3)C(=O)[C@@]12C	-1	-1	15	-7	.	-4	.	.
COc1cc2c(cc1OC)C(c1cc(Br)ccc1F)N(C(=O)CCl)CC2 (stereo unspecified)	-9	-4	100*	42	-3	7	73*	55*
CCCn1c(NC(=O)c2ccc(F)cc2)nc2ccccc21	3	2	14	-1	26	30	.	.
CCNC(=S)N1CCN(c2nc(-c3ccc(F)cc3)cs2)CC1	-6	0	7	12	0	-5	.	.
SMILES	UPR XBP1 act	UPR CHOP act	Mdm2-MdmX inh	CSC inhib	SKKanGAS inh	Beta cell apopt	Mdm2 MdmX conf	Full FLuc ctr
CCOC(=O)c1sc2nc(CSc3ccccc3Cl)[nH]c(=O)c2c1C	2	-1	52*	5	14	2	-2	.
O=C(Nc1ccc(OCC(F)(F)C(F)F)c(C(F)(F)F)c1)c1ccccc1	3	2	14	68	9	2	.	.
O=C(NCc1ccco1)c1ccc2c(=O)n(-c3ccccc3)c(=S)[nH]c2c1	0	1	50*	-8	-3	-1	-4	.
O=[N+]([O-])c1c(Nc2ccc(O)cc2)cc(Cl)c2nonc12	-12	-11	100*	91*	-9	100*	100*	1
O=S(=O)(c1ccc(F)cc1)c1snnc1-c1ccccc1	.	.	.	67	6	-9	.	.
Cn1c(SC2=CS(=O)(=O)c3ccccc32)nc2ccccc21	-3	36	70*	46	0	13	53*	3
COc1ccc(-c2cc(-c3ccc(O)cc3)nc(N)c2C#N)cc1OC	13	2	59*	12	11	-3	42*	100*
O=C1CC(c2cccc(Cl)c2)c2cc3c(cc2N1)CCC3 (stereo unspecified)	-2	-2	54*	.	-6	.	58*	64*
COc1ccc(C2=Nn3c(nnc3-c3ccco3)SC2)cc1OC	12	-1	55*	0	4	9	16	.
COc1cc2nc(Nc3ccc(C)c(C)c3)nc(N)c2cc1OC	8	3	87*	9	-5	6	18	.
CCc1ccc(NC(=O)C(=O)c2cn(CC(=O)N3CCCCC3)c3ccccc23)cc1	-1	3	26	12	14	-2	.	.
Cc1ccc(-n2c(COc3c(C)cccc3C)nnc2SCC(=O)Nc2nccs2)cc1	-2	0	-27	-3	1	-3	.	.
COc1ccc(CCC(C)NCCc2ccc(Cl)cc2Cl)cc1 (stereo unspecified)	-1	0	-24	-7	2	-2	.	.
c1cnc(N2CCN(c3nc4ccccc4n4cnnc34)CC2)nc1	6	3	9	.	-2	-11	.	.
Cc1cc(=O)[nH]c2c(C)c(N)ccc12	-3	1	-21	.	3	-3	.	.
CCOC(=O)CC1CCCCN1C(=O)c1ccc2nc(CCOC)oc2c1 (stereo unspecified)	-4	5	2	1	2	-5	.	.
O=C(Nc1cccc(Cl)c1)c1nc[nH]c1C(=O)NCCN(CCNC(=O)c1[nH]cnc1C(=O)Nc1cccc(Cl)c1)CCNC(=O)c1[nH]cnc1C(=O)Nc1cccc(Cl)c1	-2	2	75*	.	.	3	24	.
